From ChEMBL document CHEMBL2069218, “Water-soluble pyrazolo[4,3-e][1,2,4]triazolo[1,5-c]pyrimidines as human A₃ adenosine receptor antagonists” (J Med Chem, 2012) come the findings set out here.

Where only a bound is given, the exact number is not on record here.

Test [1] addresses T1, Adenosine receptor A1 (Homo sapiens, UniProt P30542).
T1 sequence (P30542 whole entry): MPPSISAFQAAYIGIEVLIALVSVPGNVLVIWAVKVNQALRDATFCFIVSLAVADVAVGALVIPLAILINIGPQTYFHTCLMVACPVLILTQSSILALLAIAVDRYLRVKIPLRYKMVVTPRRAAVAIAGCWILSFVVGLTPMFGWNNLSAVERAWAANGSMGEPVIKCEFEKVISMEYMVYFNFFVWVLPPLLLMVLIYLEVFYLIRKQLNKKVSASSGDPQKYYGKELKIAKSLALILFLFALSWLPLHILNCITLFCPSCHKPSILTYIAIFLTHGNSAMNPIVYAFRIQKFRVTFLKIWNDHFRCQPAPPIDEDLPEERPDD
Description: Displacement of [3H]DPCPX from human adenosine A1 receptor expressed in CHO cells after 120 mins by scintillation counter. The format is cell-based. The method, boiled down: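 Membranes from CHO cells expressing human A1 (50 μg protein), in 50 mM Tris-HCl pH 7.4, pretreated with adenosine deaminase 2 IU/mL. [³H]DPCPX 1 nM, 6–8 test concentrations, 120 min at 25 °C. Nonspecific binding with 1 μM DPCPX. GF/B filtration. Ki by Cheng–Prusoff.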

The target in test [2] is Adenosine receptor A2a (Homo sapiens, UniProt P29274). The test is described as follows: Displacement of [3H]ZM241385 from human adenosine A2A receptor expressed in CHO cells after 60 mins by scintillation counter. The format is cell-based. The procedure, abridged: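 Membranes from CHO cells expressing human A2A (50 μg protein), in 50 mM Tris-HCl, 10 mM MgCl2, pH 7.4, adenosine deaminase pretreated. [³H]ZM241385 2 nM, 6–8 concentrations, 60 min at 4 °C. Nonspecific binding with 1 μM ZM241385. Filtration, scintillation counting. Ki by Cheng–Prusoff. 3–4 experiments in duplicate.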
Adenosine receptor A2a, sequence (P29274 whole entry): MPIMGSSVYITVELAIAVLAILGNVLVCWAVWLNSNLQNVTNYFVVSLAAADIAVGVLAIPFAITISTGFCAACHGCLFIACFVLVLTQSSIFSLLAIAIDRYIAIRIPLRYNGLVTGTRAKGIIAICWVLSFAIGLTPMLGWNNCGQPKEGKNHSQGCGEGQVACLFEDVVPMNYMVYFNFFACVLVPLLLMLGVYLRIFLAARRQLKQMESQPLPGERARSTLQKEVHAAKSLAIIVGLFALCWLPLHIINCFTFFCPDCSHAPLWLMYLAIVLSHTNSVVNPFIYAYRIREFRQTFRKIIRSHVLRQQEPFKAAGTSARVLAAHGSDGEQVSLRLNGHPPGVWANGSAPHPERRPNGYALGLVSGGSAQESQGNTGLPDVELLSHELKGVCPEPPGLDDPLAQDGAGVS
For orientation: In a radioligand displacement assay an active substance lowers the binding of a labelled ligand.

Test [3] has as its target T2, Adenosine receptor A3 (Homo sapiens, UniProt P0DMS8).
T2 sequence (P0DMS8 whole entry): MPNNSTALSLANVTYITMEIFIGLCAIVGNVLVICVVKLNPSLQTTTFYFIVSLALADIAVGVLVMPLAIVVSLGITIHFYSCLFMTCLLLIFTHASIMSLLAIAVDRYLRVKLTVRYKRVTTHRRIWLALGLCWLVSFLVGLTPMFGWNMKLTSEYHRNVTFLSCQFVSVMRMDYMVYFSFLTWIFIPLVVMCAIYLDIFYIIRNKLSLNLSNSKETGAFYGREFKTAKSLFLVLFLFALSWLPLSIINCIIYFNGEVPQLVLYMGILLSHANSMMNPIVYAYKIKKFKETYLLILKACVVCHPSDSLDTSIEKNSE
The test is described as follows: Displacement of [3H]MRE-3008-F20 from human adenosine A3 receptor expressed in CHO cells after 120 mins by scintillation counter. The format is cell-based.

For test [4], the target named is T3, Adenosine receptor A2b (Homo sapiens, UniProt P29275).
T3 sequence (P29275 whole entry): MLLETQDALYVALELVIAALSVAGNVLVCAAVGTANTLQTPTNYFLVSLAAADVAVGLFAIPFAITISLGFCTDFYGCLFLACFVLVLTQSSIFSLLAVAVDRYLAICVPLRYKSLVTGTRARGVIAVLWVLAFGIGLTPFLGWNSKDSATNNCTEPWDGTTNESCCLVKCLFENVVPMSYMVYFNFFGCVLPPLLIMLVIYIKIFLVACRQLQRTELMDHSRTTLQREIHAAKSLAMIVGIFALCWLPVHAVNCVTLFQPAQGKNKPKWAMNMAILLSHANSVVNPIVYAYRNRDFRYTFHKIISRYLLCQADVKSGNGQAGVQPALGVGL
The test is described as follows: Antagonist activity at human adenosine A2B receptor expressed in CHO cells assessed as inhibition of NECA-induced cAMP production. The class given is functional, cell-based. The method, boiled down:
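Intact CHO cells (1 × 10⁶/assay) expressing human A2B, in buffer pH 7.4 with 2 IU/mL adenosine deaminase and Ro 20-1724. Preincubated 10 min at 37 °C. NECA 100 nM stimulus. Stopped with cold 6% TCA, ether-extracted, cAMP measured by competition protein binding with [³H]cAMP. IC50 from sigmoid nonlinear regression.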
Background: Changes in cAMP serve as a functional read-out for many G protein-coupled receptors.

Test [5] concerns the target T2, Adenosine receptor A3. The test is described as follows: Antagonist activity at human adenosine A3 receptor expressed in CHO cells assessed as forskolin/C1-IB-MECA-induced inhibition of cAMP production. The format is functional, cell-based. The method, boiled down:
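Intact CHO cells (1 × 10⁶/assay) expressing human A3, in buffer pH 7.4 with 2 IU/mL adenosine deaminase and Ro 20-1724. Preincubated 10 min at 37 °C. Forskolin 1 μM with Cl-IB-MECA 100 nM. Stopped with cold 6% TCA, cAMP measured by [³H]cAMP competition protein binding. IC50 by sigmoid nonlinear regression.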

For `Cn1cc2c(nc(NC(=O)NC3CCNCC3)n3nc(-c4ccco4)nc23)n1`, the Ki is over 5000 nM in test [1], over 5000 nM in test [2] and 65 nM in test [3]. Moreover, the half-inhibitory concentration (IC50) is 2430 nM in test [4] and 262 nM in test [5].
On to `CC(C)NC(=O)N1CCC(NC(=O)Nc2nc3nn(C)cc3c3nc(-c4ccco4)nn23)CC1`, for which the Ki in test [1] was 1320 nM; in test [2], over 5000 nM; in test [3], 9.8 nM. Further, the figures for the concentration for half-maximal inhibition (IC50) in test [4] and in test [5] were over 5000 nM and 34 nM, respectively.
Take `Cn1cc2c(nc(NC(=O)NC3CCN(C(=O)NC4CCCCC4)CC3)n3nc(-c4ccco4)nc23)n1`: the Ki was 761 nM in test [1], over 5000 nM in test [2] and 13.7 nM in test [3]. Also, the IC50 in test [4] was over 5000 nM; in test [5] it was 44 nM.
Consider `Cn1cc2c(nc(NC(=O)NC3CCN(C(=O)Nc4ccncc4)CC3)n3nc(-c4ccco4)nc23)n1`, for which the Ki is 1300 nM in test [1], 1860 nM in test [2] and 21 nM in test [3]. The IC50 in test [4] was 3240 nM; in test [5] it was 82 nM.
The corresponding values for `Cn1cc2c(nc(NC(=O)NC3CCN(C(=O)NC4CCCC4)CC3)n3nc(-c4ccco4)nc23)n1` are 744 nM, over 5000 nM, 9.3 nM, over 5000 nM and 30 nM.
The corresponding values for `Cn1cc2c(nc(NC(=O)NC3CCN(C(=O)NCCc4ccccc4)CC3)n3nc(-c4ccco4)nc23)n1` are 182 nM, 1840 nM, 6.8 nM, 1760 nM and 23 nM.
The corresponding values for `CCCN1CCC(NC(=O)Nc2nc3nn(C)cc3c3nc(-c4ccco4)nn23)CC1` are 2790 nM, 1190 nM, 71 nM, over 5000 nM and 301 nM.
For the compound `Cn1cc2c(nc(NC(=O)NC3CCN(C(=O)NC4CCCCCC4)CC3)n3nc(-c4ccco4)nc23)n1`, the Ki in test [1] is 805 nM; in test [2], over 5000 nM; in test [3], 7.7 nM. Besides, the results for the IC50 in test [4] and in test [5] were over 5000 nM and 26 nM, respectively.
Take `C=CCN1CCC(NC(=O)Nc2nc3nn(C)cc3c3nc(-c4ccco4)nn23)CC1`: the Ki in test [1] was 3360 nM; in test [2], 1420 nM; in test [3] it was 51 nM. For the same compound, the IC50 in test [4] was over 5000 nM; in test [5], 212 nM.
The corresponding values for `Cn1cc2c(nc(NC(=O)NC3CCN(C(=O)NCc4ccc(Cl)cc4)CC3)n3nc(-c4ccco4)nc23)n1` are 614 nM, 1140 nM, 25 nM, 505 nM and 90 nM.
For the compound `Cn1cc2c(nc(NC(=O)NC3CCN(Cc4ccccc4)CC3)n3nc(-c4ccco4)nc23)n1`, the results for the Ki in test [1], in test [2] and in test [3] were 703 nM, 526 nM and 30 nM, respectively. In addition, the IC50 in test [4] was found to be 2060 nM; in test [5], 121 nM.
Turning to `Cc1ccc(CNC(=O)N2CCC(NC(=O)Nc3nc4nn(C)cc4c4nc(-c5ccco5)nn34)CC2)cc1`, the Ki in test [1] came to 396 nM; in test [2], 2810 nM; in test [3] it was 3.9 nM. Also, the IC50 was 2120 nM in test [4] and 12 nM in test [5].
The corresponding values for `Cn1cc2c(nc(NC(=O)NC3CCN(Cc4ccncc4)CC3)n3nc(-c4ccco4)nc23)n1` are 1190 nM, over 5000 nM, 39 nM, over 5000 nM and 166 nM.
The corresponding values for `Cn1cc2c(nc(NC(=O)NC3CCN(Cc4cccnc4)CC3)n3nc(-c4ccco4)nc23)n1` are 1330 nM, over 5000 nM, 44 nM, over 5000 nM and 180 nM.
The corresponding values for `COc1ccc(CNC(=O)N2CCC(NC(=O)Nc3nc4nn(C)cc4c4nc(-c5ccco5)nn34)CC2)cc1` are 635 nM, over 5000 nM, 10.4 nM, 3240 nM and 34 nM.
Consider `CCOC(=O)CN1CCC(NC(=O)Nc2nc3nn(C)cc3c3nc(-c4ccco4)nn23)CC1`, for which the figures for the inhibition constant Ki in test [1], in test [2] and in test [3] were 348 nM, 1080 nM and 12.2 nM, respectively. Also, the concentration for half-maximal inhibition (IC50) in test [4] was over 5000 nM; in test [5], 41 nM.
The corresponding values for `Cn1cc2c(nc(NC(=O)NC3CCN(C(=O)NCc4ccccc4)CC3)n3nc(-c4ccco4)nc23)n1` are 525 nM, over 5000 nM, 8.1 nM, 1110 nM and 29 nM.
The corresponding values for `CN1CCC(NC(=O)Nc2nc3nn(C)cc3c3nc(-c4ccco4)nn23)CC1` are over 5000 nM, over 5000 nM, 253 nM, over 5000 nM and 910 nM.
Turning to `Cn1cc2c(nc(NC(=O)NC3CCN(Cc4ccc(F)cc4)CC3)n3nc(-c4ccco4)nc23)n1`, the values for the Ki in test [1], in test [2] and in test [3] were 1050 nM, over 5000 nM and 24 nM, respectively. The results for the IC50 in test [4] and in test [5] were over 5000 nM and 82 nM, respectively.
In the case of `Cn1cc2c(nc(NC(=O)NC3CCN(Cc4ccc(Cl)cc4)CC3)n3nc(-c4ccco4)nc23)n1`, the Ki in test [1] was 724 nM; in test [2], over 5000 nM; in test [3], 26 nM. Besides, the IC50 in test [4] is over 5000 nM; in test [5], 91 nM.
Take `Cn1cc2c(nc(NC(=O)NC3CCN(C(=O)NCc4ccc(F)cc4)CC3)n3nc(-c4ccco4)nc23)n1`: the figures for the Ki in test [1], in test [2] and in test [3] were 408 nM, 3260 nM and 4.9 nM, respectively. The figures for the IC50 in test [4] and in test [5] were 1040 nM and 15 nM, respectively.
The corresponding values for `C#CCN1CCC(NC(=O)Nc2nc3nn(C)cc3c3nc(-c4ccco4)nn23)CC1` are 802 nM, 789 nM, 25 nM, over 5000 nM and 105 nM.
The corresponding values for `CN1CCN(C(=O)N2CCC(NC(=O)Nc3nc4nn(C)cc4c4nc(-c5ccco5)nn34)CC2)CC1` are 1120 nM, 1280 nM, 31 nM, 2140 nM and 120 nM.
In the case of `CCNC(=O)N1CCC(NC(=O)Nc2nc3nn(C)cc3c3nc(-c4ccco4)nn23)CC1`, the values for the Ki in test [1], in test [2] and in test [3] were 1500 nM, over 5000 nM and 30 nM, respectively. For the same compound, the IC50 in test [4] was over 5000 nM; in test [5], 116 nM.
Take `Cn1cc2c(nc(NC(=O)NC3CCN(Cc4ccc([N+](=O)[O-])cc4)CC3)n3nc(-c4ccco4)nc23)n1`: the figures for the Ki in test [1], in test [2] and in test [3] were 371 nM, over 5000 nM and 12.4 nM, respectively. For the same compound, the IC50 in test [4] is over 5000 nM; in test [5], 42 nM.

What is called Ki is the equilibrium dissociation constant of an inhibitor or competing ligand from its target. Higher therefore signals a looser hold on the target. In general, IC50 refers to the concentration needed to halve the response being measured.
